Measured values published in ChEMBL document CHEMBL1914395, “Design, synthesis, and biological evaluation of callophycin A and analogues as potential chemopreventive and anticancer agents” (Bioorg Med Chem, 2011).

Assays:
HEK293 [1] = experiment: Inhibition of TNF-alpha-induced NFkappaB activation in human HEK293 cells assessed as cell survival at 50 uM after 6 hrs by luciferase assay relative to control; type: cell-based
[2] = biological target: NAD(P)H dehydrogenase [quinone] 1 (Mus musculus) (UniProt Q64669); experiment: Induction of quinone reductase 1 activity in mouse Hepa-1c1c7 cells assessed as cell survival at 50 uM by MTT assay relative to control; type: cell-based
NAD(P)H dehydrogenase [quinone] 1 (Mus musculus), sequence (Q64669 whole entry): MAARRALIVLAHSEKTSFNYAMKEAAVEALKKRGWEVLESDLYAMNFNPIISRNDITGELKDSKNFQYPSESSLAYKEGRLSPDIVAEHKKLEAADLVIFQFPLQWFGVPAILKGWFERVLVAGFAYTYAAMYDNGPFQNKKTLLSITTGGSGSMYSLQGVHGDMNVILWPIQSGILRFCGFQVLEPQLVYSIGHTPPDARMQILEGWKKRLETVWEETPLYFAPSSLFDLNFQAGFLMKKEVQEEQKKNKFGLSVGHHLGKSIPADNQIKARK

[3] = biological target: T1, Nitric oxide synthase, inducible (Mus musculus) (UniProt P29477); experiment: Inhibition of iNOS-mediated nitric oxide production in LPS-stimulated mouse RAW 264.7 cells assessed as cell survival at 50 uM pretreated 15 mins before LPS challenge measured after 20 hrs relative to control; type: cell-based
T1 sequence (whole entry): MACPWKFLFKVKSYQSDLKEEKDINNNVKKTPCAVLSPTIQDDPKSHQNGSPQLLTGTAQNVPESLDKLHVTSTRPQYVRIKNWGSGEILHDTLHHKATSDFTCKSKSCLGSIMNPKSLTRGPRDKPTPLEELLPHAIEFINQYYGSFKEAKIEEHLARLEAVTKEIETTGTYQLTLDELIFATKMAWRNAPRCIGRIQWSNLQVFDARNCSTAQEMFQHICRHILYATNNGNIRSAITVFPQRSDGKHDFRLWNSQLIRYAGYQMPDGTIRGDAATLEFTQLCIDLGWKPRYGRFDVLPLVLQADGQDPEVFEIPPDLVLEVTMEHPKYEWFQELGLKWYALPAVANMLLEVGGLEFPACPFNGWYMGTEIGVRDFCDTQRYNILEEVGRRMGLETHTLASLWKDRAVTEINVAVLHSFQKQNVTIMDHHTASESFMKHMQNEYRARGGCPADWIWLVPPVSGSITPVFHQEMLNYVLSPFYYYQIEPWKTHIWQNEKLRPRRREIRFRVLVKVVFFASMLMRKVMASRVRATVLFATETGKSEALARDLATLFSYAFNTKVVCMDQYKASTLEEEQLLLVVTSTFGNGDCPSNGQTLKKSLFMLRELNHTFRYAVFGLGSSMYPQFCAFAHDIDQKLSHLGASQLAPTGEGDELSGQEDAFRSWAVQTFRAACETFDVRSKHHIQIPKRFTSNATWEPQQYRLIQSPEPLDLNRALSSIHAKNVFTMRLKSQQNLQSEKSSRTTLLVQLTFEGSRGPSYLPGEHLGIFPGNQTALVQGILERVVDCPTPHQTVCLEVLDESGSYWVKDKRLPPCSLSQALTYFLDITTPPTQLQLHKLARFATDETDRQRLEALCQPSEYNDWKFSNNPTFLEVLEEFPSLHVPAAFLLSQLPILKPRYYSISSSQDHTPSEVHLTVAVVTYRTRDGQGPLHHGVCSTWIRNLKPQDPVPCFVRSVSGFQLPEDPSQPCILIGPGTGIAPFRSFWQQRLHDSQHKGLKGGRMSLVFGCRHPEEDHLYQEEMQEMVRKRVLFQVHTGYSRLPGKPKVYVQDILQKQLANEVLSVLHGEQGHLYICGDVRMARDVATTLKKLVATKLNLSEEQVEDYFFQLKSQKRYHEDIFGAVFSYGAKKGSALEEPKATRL
Procedure, shortened: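 RAW 264.7 cells were incubated at 37°C, 5% CO2 for 24 h. They were then exposed to compound for 15 min before LPS (1 μg/mL) was added for 20 h. Cytotoxicity was measured by SRB staining under the same conditions. Survival is expressed as % relative to vehicle-treated controls at 50 μM.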

Aromatase [4] = biological target: T2, Aromatase (Homo sapiens, UniProt P11511); experiment: Inhibition of aromatase after 10 mins preincubation by plate reader relative to control
T2 sequence (P11511 whole entry): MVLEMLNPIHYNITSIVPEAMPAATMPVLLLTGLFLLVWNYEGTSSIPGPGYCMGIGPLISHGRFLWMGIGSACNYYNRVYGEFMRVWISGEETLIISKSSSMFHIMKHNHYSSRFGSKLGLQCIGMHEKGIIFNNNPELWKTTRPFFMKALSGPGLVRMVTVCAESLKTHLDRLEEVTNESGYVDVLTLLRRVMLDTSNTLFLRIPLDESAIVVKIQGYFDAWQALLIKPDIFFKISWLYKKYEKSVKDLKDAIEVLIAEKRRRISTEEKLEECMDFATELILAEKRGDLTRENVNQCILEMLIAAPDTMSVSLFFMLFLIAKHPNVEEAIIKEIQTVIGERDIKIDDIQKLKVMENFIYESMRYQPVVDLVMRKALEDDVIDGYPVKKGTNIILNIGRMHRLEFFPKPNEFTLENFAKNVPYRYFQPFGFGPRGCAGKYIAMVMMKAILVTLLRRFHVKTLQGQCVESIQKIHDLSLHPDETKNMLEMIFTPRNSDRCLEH

[5] = biological target: T1, Nitric oxide synthase, inducible (Mus musculus); experiment: Inhibition of iNOS-mediated nitric oxide production in LPS-stimulated mouse RAW 264.7 cells at 50 uM pretreated 15 mins before LPS challenge measured after 20 hrs relative to control; type: cell-based
Procedure, shortened: (§1)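 RAW 264.7 cells cultured 24 h at 37°C, then given serially diluted compounds for 15 min before LPS (1 μg/mL) for 20 h. Nitrite in the medium measured with Griess reagent at 540 nm against a sodium nitrite standard curve. Cytotoxicity checked by SRB under the same conditions.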

HEK293 [6] = experiment: Inhibition of TNF-alpha-induced NFkappaB activation in human HEK293 cells at 50 uM after 6 hrs by luciferase assay relative to control; type: cell-based
Procedure, shortened: (§2)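 Cells incubated 6 h with TNFα plus test compound, then luciferase activity measured. Results expressed as percent of TNFα-treated control. Screening concentration 50 μM.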

[7] = biological target: NAD(P)H dehydrogenase [quinone] 1 (Mus musculus) (UniProt Q64669); experiment: Induction of quinone reductase 1 activity in mouse Hepa-1c1c7 cells at 50 uM by MTT assay relative to untreated control; type: cell-based
Procedure, shortened: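 Hepa 1c1c7 murine hepatoma cells treated with compound at 50 μM. QR1 measured by NADPH-dependent, menadiol-mediated reduction of MTT to formazan. Protein measured by crystal violet staining of identical plates. Specific activity is nmol formazan per mg protein per min. Induction ratio is treated versus DMSO-treated control.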

Aromatase [8] = biological target: T2, Aromatase; experiment: Inhibition of aromatase at 50 uM after 10 mins preincubation by plate reader relative to control
Procedure, shortened: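 CYP19 enzyme. Compound pre-incubated 10 min with an NADPH-regenerating system (NADP+, glucose 6-phosphate, G6PDH, MgCl2, albumin) in 50 mM potassium phosphate pH 7.4. Enzyme and 0.4 μM dibenzylfluorescein substrate then added, 30 min at 37 °C. Quenched with 2 N NaOH and incubated a further 2 h at 37 °C. Fluorescence read at ex 485/em 530 nm. Compound tested at 50 μM.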

MCF7 [9] = experiment: Antiproliferative activity against human MCF7 cells assessed as survival at 50 uM after 72 hrs by SRB assay relative to control; type: functional; details: MCF7, 72 h, read-out: Survival
Procedure, shortened: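 MCF7 cells (1 × 10^4 per well) were plated onto compound and kept at 37°C, 5% CO2 for 72 h. Cells were fixed in 10% TCA for 30 min and stained with 0.4% SRB in 1% acetic acid for 30 min. Bound dye was dissolved in 10 mM Tris (pH 10.0) and read at 515 nm. Survival is given as % of DMSO-treated controls, screened at 50 μM.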

[10] = biological target: NAD(P)H dehydrogenase [quinone] 1 (Mus musculus) (UniProt Q64669); experiment: Induction of quinone reductase 1 in mouse Hepa 1c1c7 cells assessed as concentration of compound required to double enzyme activity by MTT assay; type: cell-based
Procedure, shortened: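 Dose-response in Hepa 1c1c7 cells, run for substances with induction ratio >2 at 50 μM. QR1 activity measured as menadiol-mediated, NADPH-dependent MTT reduction to formazan, normalised to crystal violet protein content. CD is the concentration that doubles specific activity relative to DMSO control.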

[11] = biological target: T3, Nitric oxide synthase, inducible (Mus musculus, UniProt P29477); experiment: Inhibition of iNOS-mediated nitric oxide production in LPS-stimulated mouse RAW 264.7 cells pretreated 15 mins before LPS challenge measured after 20 hrs relative to control; type: cell-based; procedure, shortened: as §1
T3 sequence (P29477 whole entry): T1 sequence (whole entry)

MCF7 [12] = experiment: Antiproliferative activity against human MCF7 cells after 72 hrs by SRB assay; type: functional, cell-based; details: MCF7, 72 h
Procedure, shortened: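 MCF7 cells, 1 × 10^4 per well, plated directly onto compounds and incubated 72 h at 37°C, 5% CO2. Fixed with 10% TCA, stained with 0.4% SRB in 1% acetic acid. Bound dye dissolved in 10 mM Tris pH 10.0, absorbance read at 515 nm. Survival expressed relative to DMSO-treated controls.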

[13] = Inhibition of TNF-alpha-induced NFkappaB activation in human HEK293 cells after 6 hrs by luciferase assay; type: cell-based; details: HEK293, 6 h; procedure, shortened: as §2

Row | Structure (SMILES) | Survival (HEK293 [1]) | Survival [2] | Survival [3] | IC50 (Aromatase [4]) | inhibition [5] | inhibition (HEK293 [6]) | Ratio [7] | inhibition at 50 µM (Aromatase [8]) | viability at 50 µM (MCF7 [9]) | CD [10] | IC50 [11] | IC50 (MCF7 [12]) | IC50 [13]
1 | O=C(O)[C@@H]1Cc2c([nH]c3ccccc23)CN1Cc1ccc(O)cc1 | 102% | 88.3% | 90.3% | 10.5 µM | 16% | 55% | 1.7 | 57.9% | 85.2% |  |  |  | 
2 | COC(=O)[C@@H]1Cc2c([nH]c3ccccc23)CN1CC1CC1 | 152% | 68.6% | 99.8% | 58.6 µM | 23.5% | 54.1% | 2.2 | 47.7% | 85.6% | 34 µM |  |  | 
3 | COC(=O)[C@H]1Cc2c([nH]c3ccccc23)CN1C(=O)NCCc1ccccc1 | 108% | 51.7% | 66.1% |  | 66.2% | 81.7% | 1.5 | 24.6% | 4.3% |  | 11 µM | 27.7 µM | 13.3 µM
4 | C=CCOC(=O)N1Cc2[nH]c3ccccc3c2C[C@H]1C(=O)OC | 191% | 83.4% | 94.2% | 44.8 µM | 8.5% | 33.3% | 1.9 | 54.6% | 70.4% |  |  |  | 
5 | COC(=O)[C@H]1Cc2c([nH]c3ccccc23)CN1S(C)(=O)=O | 158% | 86.3% | 79.9% | 68.1 µM | 12.9% | 42.2% | 1.6 | 40.2% | 90.9% |  |  |  | 
6 | COC(=O)[C@@H]1Cc2c([nH]c3ccccc23)CN1C(=O)NC12CC3CC(CC(C3)C1)C2 | 139% | 78.1% | 66.7% |  | 64.1% | 60.7% | 0.9 | 30.3% | 37.6% |  | 13.4 µM | 36.9 µM | 10.2 µM
7 | COC(=O)[C@@H]1Cc2c([nH]c3ccccc23)CN1C(=O)NCCc1ccccc1 | 94.6% | 59.6% | 68.9% |  | 48.2% | 87.7% | 0.5 | 31.8% | 1.3% |  |  | 25.4 µM | 16.9 µM
8 | CCCCCNC(=O)N1Cc2[nH]c3ccccc3c2C[C@H]1C(=O)OC | 110% | 7.8% | 94.9% |  | 8.7% | 35.5% | 4.9 | -0.04% | 40.3% | 3.8 µM |  | 38.4 µM | 
9 | COC(=O)[C@@H]1Cc2c([nH]c3ccccc23)CN1C(=O)NC(C)C | 117% | 61.2% | 94.3% | 47.3 µM | 37.8% | 69% | 2.9 | 54% | 71% | 6.4 µM |  |  | 26.5 µM
10 | COC(=O)[C@@H]1Cc2c([nH]c3ccccc23)CN1Cc1ccc(O)cc1 | 96% | 91.7% | 75.5% | 57.4 µM | 62.1% | 47.8% | 1.3 | 46.1% | 94.7% |  | 38.8 µM |  | 
